Measured values from ChEMBL document CHEMBL3352193, “Synthesis of novel substituted purine derivatives and identification of the cell death mechanism” (Eur J Med Chem, 2015).
Active and inactive are the calls of the source. The rule behind the calls is not given here.

Tests used:
[1] = Cytotoxicity against human HuH7 cells after 72 hrs by SRB assay; assay type: functional, cell-based; details: Huh-7, 72 h
Procedure, shortened: (§1)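 Sulforhodamine B assay. Cells seeded at 2000–10,000/well and treated the next day in triplicate with ten concentrations (DMSO vehicle, under 1% final) for 24, 48 or 72 h at 37 °C, 5% CO2. Fixed with ice-cold TCA for 1 h at 4 °C, stained with 0.4% SRB in 1% acetic acid, dye solubilized in 10 mM Tris base, A515 read. % inhibition = 100 × (1 − OD drug/OD DMSO). IC50 taken from dose–response curves.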

[2] = Cytotoxicity against human HCT116 cells after 72 hrs by SRB assay; assay type: functional, cell-based; details: HCT-116, 72 h
Procedure, shortened: (§2)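 SRB screen. Cells seeded at 2000–10,000/well and treated next day for 72 h with 40, 20, 10, 5 and 2.5 µM (DMSO under 1%). TCA fixation, 0.4% SRB staining, Tris solubilization, absorbance at 515 nm. Growth inhibition calculated relative to DMSO-only wells. IC50 derived from the five-concentration inhibition percentages.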

T47D [3] = assay: Cytotoxicity against human T47D cells after 72 hrs by SRB assay; assay type: functional, cell-based
Huh-7 [4] = assay: Cytotoxicity against human HuH7 cells at 2.5 to 40 uM after 72 hrs by SRB assay; assay type: functional, cell-based; procedure, shortened: as §2
HCT-116 = assay: Cytotoxicity against human HCT116 cells at 2.5 to 40 uM after 72 hrs by SRB assay; assay type: functional, cell-based; procedure, shortened: as §2
T47D [5] = assay: Cytotoxicity against human T47D cells at 2.5 to 40 uM after 72 hrs by SRB assay; assay type: functional, cell-based; procedure, shortened: as §2
HepG2 = assay: Cytotoxicity against human HepG2 cells after 72 hrs by SRB assay; assay type: functional, cell-based; details: HepG2, 72 h; procedure, shortened: as §1
[6] = Cytotoxicity against human Hep3B cells after 72 hrs by SRB assay; assay type: functional, cell-based, Hep 3B2
Procedure, shortened: (§3)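 Liver cancer cell panel, SRB assay after 72 h exposure to ten concentrations (DMSO vehicle under 1%). TCA-fixed, SRB-stained, absorbance at 515 nm. Percent cell death calculated against DMSO-only wells, and IC50 read from dose–response curves.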

PLC = assay: Cytotoxicity against human PLC cells after 72 hrs by SRB assay; assay type: functional, cell-based; procedure, shortened: as §3
[7] = Cytotoxicity against human SKHEP1 cells after 72 hrs by SRB assay; assay type: functional, cell-based; details: SK-HEP1, 72 h; procedure, shortened: as §3
[8] = Cytotoxicity against human Mahlavu cells after 72 hrs by SRB assay; assay type: functional, cell-based; procedure, shortened: as §1
[9] = Cytotoxicity against human FOCUS cells after 72 hrs by SRB assay; assay type: functional, cell-based; procedure, shortened: as §1
[10] = Cytotoxicity against human SNU182 cells after 72 hrs by SRB assay; assay type: functional, cell-based; details: SNU-182, 72 h; procedure, shortened: as §3
[11] = Cytotoxicity against human SNU475 cells after 72 hrs by SRB assay; assay type: functional, cell-based, SNU-475; details: Homo sapiens, SNU-475, 72 h; read-out: IC50; procedure, shortened: as §3
Huh-7 [12] = assay: Cytotoxicity against human HuH7 cells assessed as condensed apoptotic nuclei after 72 hrs by Hoechst […] staining-based fluorescence microscopy; assay type: functional, cell-based
FOCUS = assay: Cytotoxicity against human FOCUS cells assessed as condensed apoptotic nuclei after 72 hrs by Hoechst […] staining-based fluorescence microscopy; assay type: functional, cell-based
Mahlavu [13] = assay: Induction of apoptosis in human Mahlavu cells assessed as PARP cleavage at IC50 after 72 hrs by Western blotting analysis; assay type: functional, cell-based
Mahlavu [14] = assay: Induction of […] in human Mahlavu cells assessed as PARP cleavage at IC50 after 72 hrs by Western blotting analysis; assay type: functional, cell-based
Mahlavu [15] = assay: Induction of apoptosis in human Mahlavu cells assessed as Bcl2 expression at IC50 after 72 hrs by Western blotting analysis; assay type: functional, cell-based
Mahlavu [16] = assay: Induction of apoptosis in human Mahlavu cells assessed as total cytochrome c level at IC50 after 72 hrs by Western blotting analysis; assay type: functional, cell-based
Huh-7 [17] = assay: Reduction in intrinsic cellular ATP consumption in human HuH7 cells at IC50 after 24 hrs by bioluminescence assay; assay type: functional, cell-based
Procedure, shortened: (§4)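 Cells treated for 24 h, with staurosporine as positive control and DMSO-only controls. 20 µg lysate protein in kinase buffer (40 mM Tris-HCl pH 7.6, 20 mM MgCl2, 0.1 mg/ml BSA), no exogenous ATP added. Luciferase ATP-detection reagent added, 10 min in the dark at room temperature, then luminescence read. Higher signal taken as reduced ATP consumption.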

Mahlavu [18] = assay: Reduction in intrinsic cellular ATP consumption in human Mahlavu cells at IC50 after 24 hrs by bioluminescence assay; assay type: functional, cell-based; procedure, shortened: as §4

SMILES | IC50 [1] | IC50 [2] | IC50 (T47D [3]) | inhibition (Huh-7 [4]) | inhibition (HCT-116) | inhibition (T47D [5]) | also measured
Cc1ccc(S(=O)(=O)n2cnc3c(NCCC4C=CCCC4)ncnc32)cc1 (stereo not drawn) | 9.4 µM | 8.7 µM | 34.5 µM |  |  |  | 
Nc1nc(F)nc2c1ncn2[C@@H]1O[C@H](CO)[C@@H](O)[C@@H]1O [FLUDARABINE] | 60.1 µM | 6.6 µM | 46.2 µM |  |  |  | 
c1ccc(CN2CCC(Nc3ncnc4[nH]cnc34)CC2)cc1 |  |  |  | inactive | inactive | inactive | 
CCOC(=O)Cn1cnc2c(NCc3ccc(Cl)cc3Cl)ncnc21 |  |  | 99.9 µM | inactive | inactive |  | 
CC(C)NCCNCCn1cnc2c(N)ncnc21 |  |  |  | inactive | inactive | inactive | 
Nc1ncnc2c1ncn2CCNCCN1CCOCC1 |  |  |  | inactive | inactive | inactive | 
CCOC(=O)Cn1cnc2c(NCc3cccc(C(F)(F)F)c3)ncnc21 |  | > 200 µM |  | inactive |  | inactive | 
Fc1ccc(CNc2ncnc3[nH]cnc23)c(F)c1 |  |  |  | inactive | inactive | inactive | 
CN1CCN(NCCn2cnc3c(N)ncnc32)CC1 |  |  |  | inactive | inactive | inactive | 
CCOC(=O)Cn1cnc2c(N3CCN(CCO)CC3)ncnc21 |  |  |  | inactive | inactive | inactive | 
Cc1ccc(S(=O)(=O)n2cnc3c(N4CCN(c5ccc(C(F)(F)F)cc5)CC4)ncnc32)cc1 | 1.4 µM | 4.5 µM | 42.7 µM |  |  |  | IC50 (HepG2): 1.2 µM; IC50 [6]: 2.9 µM; IC50 (PLC): 3.7 µM; IC50 [7]: 1.7 µM; IC50 [8]: 1 µM; IC50 [9]: 1 µM; IC50 [10]: 8.4 µM; IC50 [11]: 5.4 µM; Activity (Huh-7 [12]): Active; Activity (FOCUS): Active; Activity (Mahlavu [13]): inactive; Activity (Mahlavu [14]): inactive; Activity (Mahlavu [15]): inactive; Activity (Mahlavu [16]): inactive; Activity (Huh-7 [17]): Active; Activity (Mahlavu [18]): Active
OCCN1CCN(c2[nH]cnc3ncnc2-3)CC1 |  |  |  | inactive | inactive | inactive | 
CC1CCN(c2ncnc3c2ncn3C2CCCC2)CC1 | 17.4 µM | 16.6 µM | 21 µM |  |  |  | 
O=c1[nH]cc(F)c(=O)[nH]1 [FLUOROURACIL] |  | 6 µM | 7.9 µM |  |  |  | 
FC(F)(F)c1cccc(CNc2ncnc3[nH]cnc23)c1 | 68.3 µM | 102 µM |  |  |  | inactive | 
COc1ccc(CNc2ncnc3c2ncn3S(=O)(=O)c2ccc(C)cc2)cc1 |  |  |  | inactive | inactive | inactive | 
CCNCCNCCn1cnc2c(N)ncnc21 |  |  |  | inactive | inactive | inactive | 
c1nc(NC2CC2)c2nc[nH]c2n1 |  |  |  | inactive | inactive | inactive | 
C1=CC(CCNc2ncnc3[nH]cnc23)CCC1 (stereo not drawn) | 14.2 µM | 12.9 µM | 40.3 µM |  |  |  | 
Clc1ccc(CNc2ncnc3[nH]cnc23)c(Cl)c1 |  |  | 147 µM | inactive | inactive |  | 

SMILES | IC50 [1] | IC50 [2] | IC50 (T47D [3]) | inhibition (Huh-7 [4]) | inhibition (HCT-116) | inhibition (T47D [5]) | also measured
OCCNc1ncnc2[nH]cnc12 |  |  |  | inactive | inactive | inactive | 
Nc1ncnc2c1ncn2CCN1CCN(CCN2CCOCC2)CC1 |  |  |  | inactive | inactive | inactive | 
Nc1ncnc2c1ncn2CCNCCN1CCCC1 |  |  |  | inactive | inactive | inactive | 
COc1ccc(CNc2ncnc3[nH]cnc23)cc1 |  | 86.6 µM |  | inactive |  | inactive | 
Cc1ccc(S(=O)(=O)n2cnc3c(N4CCC(C)CC4)ncnc32)cc1 | 17.8 µM | 14.6 µM | 22.5 µM |  |  |  | 
CN(C)CCNCCn1cnc2c(N)ncnc21 |  |  |  | inactive | inactive | inactive | 
OC[C@H]1O[C@@H](n2cnc3c2N=CNC[C@H]3O)C[C@@H]1O |  |  |  | inactive | inactive | inactive | 
FC(F)(F)c1ccc(N2CCN(c3ncnc4[nH]cnc34)CC2)cc1 | 3.2 µM | 5.1 µM | 39.4 µM |  |  |  | IC50 (HepG2): 3.7 µM; IC50 [6]: 6.7 µM; IC50 (PLC): 10.5 µM; IC50 [7]: 4.9 µM; IC50 [8]: 2.3 µM; IC50 [9]: 2.9 µM; IC50 [10]: 55.4 µM; IC50 [11]: 9.6 µM; Activity (Huh-7 [12]): Active; Activity (FOCUS): Active; Activity (Mahlavu [13]): inactive; Activity (Mahlavu [14]): inactive; Activity (Mahlavu [15]): inactive; Activity (Mahlavu [16]): inactive; Activity (Huh-7 [17]): Active; Activity (Mahlavu [18]): Active
Cc1ccc(S(=O)(=O)n2cnc3c(NC4CC4)ncnc32)cc1 |  |  |  | inactive | inactive | inactive | 
Nc1ncnc2c1ncn2CCNCCNc1ccccc1 |  |  |  | inactive | inactive | inactive | 
CC1CCN(c2ncnc3[nH]cnc23)CC1 |  |  |  | inactive | inactive | inactive | 
Cc1ccc(S(=O)(=O)n2cnc3c(NCc4ccc(F)cc4F)ncnc32)cc1 |  |  | 116 µM | inactive | inactive |  | 
Nc1ncnc2c1ncn2CCN1CCN(CCO)CC1 |  |  |  | inactive | inactive | inactive | 
CCOC(=O)Cn1cnc2c(N3CCN(c4ccc(C(F)(F)F)cc4)CC3)ncnc21 | 53.3 µM | 72.4 µM |  |  |  | inactive | 
Nc1nc(Cl)nc2c1ncn2[C@H]1C[C@H](O)[C@@H](CO)O1 [CLADRIBINE] | 1.8 µM | 0.3 µM | 0.7 µM |  |  |  | 
O=CN1CCN(c2ncnc3[nH]cnc23)CC1 |  |  |  | inactive | inactive | inactive | 
c1ccc(NCCNc2ncnc3[nH]cnc23)cc1 |  | 132 µM |  | inactive |  | inactive | 
Cc1ccc(S(=O)(=O)n2cnc3c(Cl)ncnc32)cc1 | 20.8 µM | 22.8 µM | 13.9 µM |  |  |  | 
Cc1ccc(S(=O)(=O)n2cnc3c(NCc4ccc(Cl)cc4Cl)ncnc32)cc1 | 26.9 µM | 28.1 µM | 47.6 µM |  |  |  | 
